Target: Autotaxin (Homo sapiens, UniProt Q13822)
Assay: Inhibition of 6x-histidine-tagged human recombinant ATX expressed in HEK293 cells assessed as choline release using lysophosphatidylcholine as substrate after 4 hrs by choline release assay
Procedure, shortened: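 Recombinant ATX at 10 nM final (~20 nM in enzyme half) in 50 mM Tris-HCl pH 7.4, 0.01% Triton X-100, inhibitor added in DMSO. LPC (18:1) at 40 μM final, buffer with 10 mM MgCl2 and 10 mM CaCl2. Ten concentrations, 0.01–30 μM. Controls were DMSO alone and LPC without enzyme.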

IC50 [µM] | SMILES
1.59 | O=C1SC(Cc2ccc(OCc3ccc(B(O)O)cc3)cc2)C(O)N1Cc1ccc(F)cc1 (centres undefined)
> 5 | O=C1S/C(=C\c2ccc(/C=C/c3ccc(B(O)O)cc3)cc2)C(=O)N1Cc1ccc(F)cc1
0.683 | O=c1sc(Cc2ccc(OCc3ccc(B(O)O)cc3)cc2)cn1Cc1ccc(F)cc1
0.025 | O=C1SC(Cc2ccc(OCc3ccc(B(O)O)cc3)cc2)C(=O)N1Cc1ccc(F)cc1 (centres undefined)
0.0053 | CN1C(=O)N(Cc2ccc(F)cc2)C(=O)/C1=C\c1ccc(OCc2ccc(B(O)O)cc2)cc1
0.0067 | CN1C(=O)N(Cc2ccc(F)cc2)C(=O)/C1=C/c1ccc(OCc2ccc(B(O)O)cc2)cc1
0.0073 | O=C1C/C(=C\c2ccc(OCc3ccc(B(O)O)cc3)cc2)C(=O)N1Cc1ccc(F)cc1
0.059 | O=C1[C@H]2Cc3ccc(OCc4ccc(B(O)O)cc4)cc3CN2C(=O)N1Cc1ccc(F)cc1
0.071 | O=C(NCc1ccc(B(O)O)cc1)c1ccc(/C=C2\SC(=O)N(Cc3ccc(F)cc3)C2=O)cc1
0.026 | O=C1N/C(=C\c2ccc(OCc3ccc(B(O)O)cc3)cc2)C(=O)N1Cc1ccc(F)cc1
0.01 | O=C(Nc1ccc(/C=C2\SC(=O)N(Cc3ccc(F)cc3)C2=O)cc1)c1ccc(B(O)O)cc1
0.147 | O=C(Nc1ccc(B(O)O)cc1)c1ccc(/C=C2\SC(=O)N(Cc3ccc(F)cc3)C2=O)cc1
0.0083 | O=C1S/C(=C\c2ccc(NCc3ccc(B(O)O)cc3)cc2)C(=O)N1Cc1ccc(F)cc1
0.055 | O=C1[C@@H]2Cc3ccc(OCc4ccc(B(O)O)cc4)cc3CN2C(=O)N1Cc1ccc(F)cc1

Reference: ChEMBL document CHEMBL1800044, “Structure-based design of novel boronic acid-based inhibitors of autotaxin” (J Med Chem, 2011)
